Measurements published in ChEMBL document CHEMBL2062474, “Discovery and preliminary SAR of bisbenzylisoquinoline alkaloids as inducers of C/EBPα” (Bioorg Med Chem, 2012).

Key:
U-937 [1] = assay: Induction of rat C/EBPalpha expression transfected in human U937 cells after 24 hrs by luciferase reporter gene assay relative to ATRA; type: functional
Outline: (§1)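 Engineered U937 line (4X C/EBPα binding site driving a luciferase reporter) incubated 24 h with or without sample in 384-well plates, in triplicate, across multiple 2-fold doses. Luminescence was read after adding Britelite reagent. ATRA ran on each plate as positive control. Fold induction was normalized to ATRA induction.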

U-937 [2] = assay: Cytotoxicity against human U937 cells after 24 hrs by alamar blue assay; type: cell-based; conditions: U-937, 24 h
Outline: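 U937 cells exposed to test sample for 24 h in 384-well format. Toxicity read by Alamar Blue fluorescence and expressed as growth relative to untreated U937 cells. Value is the concentration giving 50% growth inhibition, from multiple 2-fold doses tested in triplicate.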

U-937 [3] = assay: Induction of rat C/EBPalpha expression transfected in human U937 cells at 25 uM after 24 hrs by luciferase reporter gene assay relative to ATRA; type: functional; outline: as §1
[4] = Cytotoxicity against human U937 cells assessed as cell growth at 25 uM after 24 hrs by alamar blue assay; type: cell-based, U-937; conditions: read-out: Activity
Outline: (§2)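 U937 cells engineered with a multimerized C/EBPα binding site driving luciferase were incubated with compound in 384-well format, in triplicate, at multiple 2-fold doses. Toxicity was read by Alamar Blue fluorescence. Growth is expressed relative to untreated U937 cells.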

[5] = Cytotoxicity against human U937 cells assessed as cell growth at 50 uM after 24 hrs by alamar blue assay; type: cell-based, U-937; conditions: read-out: Activity; outline: as §2
U-937 [6] = assay: Induction of rat C/EBPalpha expression transfected in human U937 cells at 50 uM after 24 hrs by luciferase reporter gene assay relative to ATRA; type: functional; outline: as §1
[7] = Cytotoxicity against human U937 cells assessed as cell growth at 12 uM after 24 hrs by alamar blue assay; type: cell-based, U-937; conditions: read-out: Activity; outline: as §2
U-937 [8] = assay: Induction of rat C/EBPalpha expression transfected in human U937 cells at 12 uM after 24 hrs by luciferase reporter gene assay relative to ATRA; type: functional; outline: as §1
U-937 [9] = assay: Induction of rat C/EBPalpha expression transfected in human U937 cells at 3.1 uM after 24 hrs by luciferase reporter gene assay relative to ATRA; type: functional
Outline: (§3)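 U937 cells carry a luciferase reporter driven by a multimerized C/EBPα binding site (U937 4X C/EBPα). Cells incubated 24 h with or without test sample in 384-well plates, then luciferase read by luminescence. ATRA included on each plate as positive control, and fold induction normalized to ATRA. Multiple 2-fold doses tested in triplicate.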

[10] = Cytotoxicity against human U937 cells assessed as cell growth at 3.1 uM after 24 hrs by alamar blue assay; type: cell-based, U-937; conditions: read-out: Activity
Outline: (§4)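 U937 cells incubated 24 h with test sample in multiple 2-fold doses, tested in triplicate, in 384-well format. Cell growth read by Alamar Blue fluorescence relative to untreated U937 cells. Value is growth at the concentration giving maximum C/EBPα fold induction.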

[11] = Cytotoxicity against human U937 cells assessed as cell growth at 6.2 uM after 24 hrs by alamar blue assay; type: cell-based, U-937; conditions: read-out: Activity; outline: as §4
U-937 [12] = assay: Induction of rat C/EBPalpha expression transfected in human U937 cells at 6.2 uM after 24 hrs by luciferase reporter gene assay relative to ATRA; type: functional; outline: as §3
U-937 [13] = assay: Induction of rat C/EBPalpha expression transfected in human U937 cells at 0.78 uM after 24 hrs by luciferase reporter gene assay relative to ATRA; type: functional; outline: as §3
[14] = Cytotoxicity against human U937 cells assessed as cell growth at 0.78 uM after 24 hrs by alamar blue assay; type: cell-based, U-937; conditions: read-out: Activity; outline: as §4
HL-60 = assay: Induction of rat C/EBPalpha expression transfected in human HL60 cells after 24 hrs by luciferase reporter gene assay relative to control; type: functional
U-937 [15] = assay: Induction of rat C/EBPalpha expression transfected in human U937 cells after 24 hrs by luciferase reporter gene assay relative to control; type: functional; outline: as §3

Structure (SMILES): COc1cc2c(cc1Oc1ccc(OC)c3c1C[C@H]1c4c(cc(OC)c(OC)c4-3)CCN1C)C[C@H]1c3c(cc(OC)c(OC)c3-2)CCN1C
- MED (U-937 [1]): >50 µM
- IC50 (U-937 [2]): > 50 µM
- fold change (FC) (U-937 [3]): 0.9
- viability at 24 h, 25 µM [4]: 61%

Structure (SMILES): COc1cc2c3cc1Oc1c(OC)c(OC)cc4c1[C@@H](Cc1ccc(O)c(c1)Oc1ccc(cc1)C[C@@H]3N(C)CC2)N(C)CC4 [BERBAMINE]
- MED (U-937 [1]): 25 µM
- IC50 (U-937 [2]): > 50 µM
- viability at 24 h, 50 µM [5]: 70%
- fold change (FC) (U-937 [6]): 1.2

Structure (SMILES): COc1ccc2cc1Oc1ccc(cc1)C[C@H]1c3c(cc4c(c3Oc3cc5c(cc3OC)CCN(C)[C@@H]5C2)OCO4)CCN1C [CEPHARANTHINE]
- MED (U-937 [1]): 12 µM
- IC50 (U-937 [2]): > 50 µM
- viability at 24 h, 12 µM [7]: 87%
- fold change (FC) (U-937 [8]): 1

Structure (SMILES): COc1cc2c3cc1Oc1cc(ccc1O)C[C@@H]1c4c(cc(OC)c(O)c4Oc4cccc(c4)C[C@H]3N(C)CC2)CCN1C [CHONDODENDRINE]
- MED (U-937 [1]): 12 µM
- IC50 (U-937 [2]): > 50 µM
- fold change (FC) (U-937 [3]): 1.9

Structure (SMILES): COc1cc2c3c(O)c1OCc1ccc(cc1)C[C@@H]1c4c(cc(OC)c(OC)c4Oc4ccc(cc4)CC3=NCC2)CCN1C [CISSAMPAREINE]
- MED (U-937 [1]): >50 µM
- fold change (FC) (U-937 [9]): 0.5
- IC50 (U-937 [2]): > 50 µM
- viability at 24 h, 3.1 µM [10]: 78%

Structure (SMILES): COc1ccc2cc1Oc1ccc(cc1)CC1=NCCc3cc(OC)c(OC)c(c31)Oc1cc3c(cc1OC)CCN(C)[C@@H]3C2 [EPISTEPHANINE]
- MED (U-937 [1]): >50 µM
- IC50 (U-937 [2]): > 50 µM
- viability at 24 h, 6.2 µM [11]: 99%
- fold change (FC) (U-937 [12]): 0.9

Structure (SMILES): COc1ccc2cc1Oc1ccc(cc1)C[C@H]1c3cc(c(OC)cc3CCN1C)Oc1c(OC)c(OC)cc3c1[C@H](C2)N(C)CC3 [FANCHININ]
- MED (U-937 [1]): >50 µM
- IC50 (U-937 [2]): > 50 µM
- fold change (FC) (U-937 [3]): 0.9
- viability at 24 h, 25 µM [4]: 69%

Structure (SMILES): COc1ccc2cc1Oc1ccc(cc1)C[C@H]1c3cc(c(OC)cc3CCN1C)Oc1c(O)c(OC)cc3c1[C@H](C2)N(C)CC3 [FANGCHINOLINE]
- MED (U-937 [1]): 25 µM
- IC50 (U-937 [2]): > 50 µM
- viability at 24 h, 50 µM [5]: 102%
- fold change (FC) (U-937 [6]): 2

Structure (SMILES): COc1cc2c3cc1Oc1c(OC)c(OC)cc4c1[C@H](Cc1ccc(O)c(c1)-c1cc(ccc1OC)C[C@H]3N(C)CC2)N(C)CC4 [FUNIFERINE]
- MED (U-937 [1]): 12 µM
- IC50 (U-937 [2]): > 50 µM
- viability at 24 h, 50 µM [5]: 94%
- fold change (FC) (U-937 [6]): 2.2

Structure (SMILES): COc1cc2c(cc1O)[C@H]1Cc3c(cc(OC)c(OC)c3Oc3cc4c(cc3OC)CCN(C)[C@@H]4Cc3ccc(O)cc3)[C@@H](C2)N1C [HERVELINE O]
- MED (U-937 [1]): >50 µM
- IC50 (U-937 [2]): > 50 µM
- fold change (FC) (U-937 [3]): 0.46
- viability at 24 h, 25 µM [4]: 108%

Structure (SMILES): COc1ccc2cc1Oc1ccc(cc1)C[C@H]1c3c(cc(OC)c(O)c3Oc3cc4c(cc3OC)CCN(C)[C@@H]4C2)CCN1C [HOMOAROMOLINE]
- MED (U-937 [1]): 3.1 µM
- IC50 (U-937 [2]): > 50 µM
- viability at 24 h, 50 µM [5]: 80%
- fold change (FC) (U-937 [6]): 1.9

Structure (SMILES): COc1ccc2cc1Oc1ccc(cc1)C[C@@H]1c3cc(c(OC)cc3CCN1C)Oc1c(OC)c(OC)cc3c1[C@H](C2)N(C)CC3 [ISOTETRANDRINE]
- MED (U-937 [1]): 12 µM
- IC50 (U-937 [2]): > 50 µM
- fold change (FC) (U-937 [3]): 1.2
- viability at 24 h, 25 µM [4]: 69%

Structure (SMILES): COc1ccc(CC2c3cc(OC)c(OC)cc3CCN2C)cc1OC (stereo unspecified) [LAUDANOSINE]
- MED (U-937 [1]): >50 µM
- fold change (FC) (U-937 [3]): 0

Structure (SMILES): COc1ccc2cc1Oc1ccc(cc1)C[C@H]1NCCc3cc(OC)c(cc31)Oc1c(O)c(OC)cc3c1CCN(C)[C@@H]3C2 [NORPANURENSINE]
- MED (U-937 [1]): 12 µM
- IC50 (U-937 [2]): > 50 µM
- viability at 24 h, 50 µM [5]: 113%
- fold change (FC) (U-937 [6]): 2.5

Structure (SMILES): COc1cc2c3cc1Oc1c(O)c(OC)cc4c1[C@@H](Cc1ccc(O)c(c1)Oc1ccc(cc1)C[C@@H]3N(C)CC2)N(C)CC4 [OBAMEGINE]
- MED (U-937 [1]): 3 µM
- IC50 (U-937 [2]): 25 µM
- viability at 24 h, 12 µM [7]: 89%
- fold change (FC) (U-937 [8]): 2.6

Structure (SMILES): COc1ccc2cc1Oc1ccc(cc1)C[C@@H]1c3cc(c(OC)cc3CCN1C)Oc1c(OC)c(OC)cc3c1[C@@H](C2)N(C)CC3 [PHAEANTHINE]
- MED (U-937 [1]): >50 µM
- IC50 (U-937 [2]): 50 µM
- viability at 24 h, 12 µM [7]: 104%
- fold change (FC) (U-937 [8]): 0.75

Structure (SMILES): COC1=CC2=C3[C@H](Cc4cc5c(c(c4)Oc4ccc(cc4)C[C@H]4c6cc7c(cc6CCN4C)OC[C@@]3(O7)C1=O)OCO5)N(C)CC2 [REPANDULINE]
- MED (U-937 [1]): 50 µM
- IC50 (U-937 [2]): > 50 µM
- viability at 24 h, 50 µM [5]: 67%
- fold change (FC) (U-937 [6]): 1.5

Structure (SMILES): COc1ccc2cc1Oc1ccc(cc1)C[C@@H]1c3c(cc(OC)c4c3Oc3cc5c(cc3O4)CCN[C@@H]5C2)CCN1C [TELOBINE]
- MED (U-937 [1]): 1.5 µM
- fold change (FC) (U-937 [9]): 1.9
- IC50 (U-937 [2]): 12 µM
- viability at 24 h, 3.1 µM [10]: 82%

Structure (SMILES): COc1cc2c3cc1Oc1c(OC)c(OC)cc4c1[C@H](Cc1cc5c(c(c1)Oc1ccc(cc1)C[C@@H]3N(C)CC2)OCO5)N(C)CC4 [TENUIPINE]
- MED (U-937 [1]): 25 µM
- IC50 (U-937 [2]): > 50 µM
- fold change (FC) (U-937 [3]): 1.4
- viability at 24 h, 25 µM [4]: 105%

Structure (SMILES): COc1ccc(C[C@H]2c3cc(OC)c(OC)c(OC)c3CC[N+]2(C)C)cc1Oc1ccc(C[C@H]2c3cc4c(c(OC)c3CC[N+]2(C)C)OCO4)cc1.[I-].[I-] [THALISTYLINE DIMETHOIODIDE]
- MED (U-937 [1]): >50 µM
- fold change (FC) (U-937 [9]): 0.4
- IC50 (U-937 [2]): > 50 µM
- viability at 24 h, 3.1 µM [10]: 116%

Structure (SMILES): COc1ccc(C[C@H]2c3cc(OC)c(OC)c(OC)c3CC[N+]2(C)C)cc1Oc1ccc(C[C@H]2c3cc(OC)c4c(c3CCN2C)OCO4)cc1.[Cl-] [THALISTYLINE]
- MED (U-937 [1]): >50 µM
- fold change (FC) (U-937 [13]): 0.9
- viability at 24 h, 0.78 µM [14]: 133%
- IC50 (U-937 [2]): > 50 µM

Structure (SMILES): COc1ccc2cc1-c1cc(ccc1O)C[C@H]1c3cc4c(cc3CCN1C)Oc1c(OC)cc3c(c1O4)[C@H](C2)N(C)CC3 [TILIACORININE]
- MED (U-937 [1]): 12 µM
- IC50 (U-937 [2]): 25 µM
- viability at 24 h, 12 µM [7]: 63%
- fold change (FC) (U-937 [8]): 1.9

Structure (SMILES): CC1=C(/C=C/C(C)=C/C=C/C(C)=C/C(=O)O)C(C)(C)CCC1 [TRETINOIN]
- fold change (FC) (HL-60): 2
- fold change (FC) (U-937 [15]): 2

Structure (SMILES): COc1cc2c3c4c1Oc1cc5c(cc1O4)[C@@H](Cc1ccc(O)c(c1)Oc1ccc(cc1)C[C@@H]3N(C)CC2)N(C)CC5 [TRIGILLETINE]
- MED (U-937 [1]): >50 µM
- fold change (FC) (U-937 [9]): 0.8
- IC50 (U-937 [2]): 50 µM
- viability at 24 h, 3.1 µM [10]: 108%
